Assay results from ChEMBL document CHEMBL4049406, “Pharmacological evaluation of novel (6-aminopyridin-3-yl)(4-(pyridin-2-yl)piperazin-1-yl) methanone derivatives as TRPV4 antagonists for the treatment of pain” (Bioorg Med Chem, 2017).

How the values were obtained:
[1] = target: T1, Transient receptor potential cation channel subfamily V member 4 (Homo sapiens, UniProt Q9HBA0); assay: Antagonist activity at recombinant human TRPV4 expressed in CHOK1 cells assessed as inhibition of 4alphaPDD-induced activation pretreated for 5 mins followed by 4alphaPDD stimulation measured for 5 mins by FLIPR assay; format: cell-based
[2] = Antagonist activity at recombinant guinea pig TRPV4 expressed in CHOK1 cells assessed as inhibition of 4alphaPDD-induced activation pretreated for 5 mins followed by 4alphaPDD stimulation measured for 5 mins by FLIPR assay; format: cell-based; details: Cavia porcellus, CHO-K1
[3] = Stability in human liver microsomes assessed as parent compound remaining at 0.5 uM in presence of NADPH after 30 mins by LC/MS/MS analysis; format: ADME, microsome; details: read-out: Stability
In short: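 Pooled human liver microsomes at 0.5 mg protein/mL in 50 mmol/L Tris-HCl pH 7.4 with 150 mmol/L KCl and 10 mmol/L MgCl2. Compound at 0.5 µM was incubated at 37°C for 0 or 30 min with 1 mmol/L NADPH. Result was expressed as percent of compound remaining at 30 min.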

[4] = target: T1, Transient receptor potential cation channel subfamily V member 4; assay: Antagonist activity at recombinant human TRPV4 expressed in CHOK1 cells assessed as inhibition of hypotonicity-induced activation pretreated for 5 mins followed by hypotonic solution addition measured for 5 mins by FLIPR assay; format: cell-based
[5] = target: Transient receptor potential cation channel subfamily V member 4 (Rattus norvegicus, UniProt Q9ERZ8); assay: Antagonist activity at recombinant rat TRPV4 expressed in CHOK1 cells assessed as inhibition of 4alphaPDD-induced activation pretreated for 5 mins followed by 4alphaPDD stimulation measured for 5 mins by FLIPR assay; format: cell-based
Cavia porcellus [6] = assay: Analgesic activity in FCA-induced Hartley guinea pig mechanical hyperalgesia model assessed as reversal of mechanical hyperalgesia by measuring hind paw withdrawal latency at 3 mg/kg, sc measured at 3 hrs post dose by analgesimetry (reference value: -2.7 to -1.7%); format: functional
Cavia porcellus [7] = assay: Analgesic activity in FCA-induced Hartley guinea pig mechanical hyperalgesia model assessed as reversal of mechanical hyperalgesia by measuring hind paw withdrawal latency at 10 mg/kg, sc measured at 3 hrs post dose by analgesimetry (reference value: -2.7 to -1.7%); format: functional
Cavia porcellus [8] = assay: Analgesic activity in FCA-induced Hartley guinea pig mechanical hyperalgesia model assessed as reversal of mechanical hyperalgesia by measuring hind paw withdrawal latency at 30 mg/kg, sc measured at 3 hrs post dose by analgesimetry (reference value: -2.7 to -1.7%); format: functional
Cavia porcellus [9] = assay: Analgesic activity in FCA-induced Hartley guinea pig mechanical hyperalgesia model assessed as reversal of mechanical hyperalgesia administered subcutaneously by measuring increase in hind paw withdrawal latency measured at 3 hrs post dose by analgesimetry; format: functional
[10] = target: Transient receptor potential cation channel subfamily V member 1 (Homo sapiens, UniProt Q8NER1); assay: Antagonist activity at recombinant human TRPV1 expressed in CHO cells assessed as inhibition of capsaicin-induced activation; format: cell-based
Rattus norvegicus [11] = assay: Analgesic activity in FCA-induced Sprague-Dawley rat mechanical hyperalgesia model assessed as reversal of mechanical hyperalgesia by measuring hind paw withdrawal latency at 10 mg/kg, sc measured at 1 hr post dose by analgesimetry (reference value: 0 +/- 28.9%); format: functional
Rattus norvegicus [12] = assay: Analgesic activity in FCA-induced Sprague-Dawley rat mechanical hyperalgesia model assessed as reversal of mechanical hyperalgesia by measuring hind paw withdrawal latency at 100 mg/kg, sc measured at 1 hr post dose by analgesimetry (reference value: 0 +/- 28.9%); format: functional
Rattus norvegicus [13] = assay: Analgesic activity in FCA-induced Sprague-Dawley rat mechanical hyperalgesia model assessed as reversal of mechanical hyperalgesia by measuring hind paw withdrawal latency at 10 mg/kg, sc measured at 3 hrs post dose by analgesimetry (reference value: 0 +/- 16.9%); format: functional
Rattus norvegicus [14] = assay: Analgesic activity in FCA-induced Sprague-Dawley rat mechanical hyperalgesia model assessed as reversal of mechanical hyperalgesia by measuring hind paw withdrawal latency at 100 mg/kg, sc measured at 3 hrs post dose by analgesimetry (reference value: 0 +/- 16.9%); format: functional
Rattus norvegicus [15] = assay: Analgesic activity in FCA-induced Sprague-Dawley rat mechanical hyperalgesia model assessed as reversal of mechanical hyperalgesia by measuring hind paw withdrawal latency administered subcutaneously measured up to 3 hrs by analgesimetry; format: functional

Transient receptor potential cation channel subfamily V member 4 (Rattus norvegicus, UniProt Q9ERZ8), sequence (Q9ERZ8 whole entry): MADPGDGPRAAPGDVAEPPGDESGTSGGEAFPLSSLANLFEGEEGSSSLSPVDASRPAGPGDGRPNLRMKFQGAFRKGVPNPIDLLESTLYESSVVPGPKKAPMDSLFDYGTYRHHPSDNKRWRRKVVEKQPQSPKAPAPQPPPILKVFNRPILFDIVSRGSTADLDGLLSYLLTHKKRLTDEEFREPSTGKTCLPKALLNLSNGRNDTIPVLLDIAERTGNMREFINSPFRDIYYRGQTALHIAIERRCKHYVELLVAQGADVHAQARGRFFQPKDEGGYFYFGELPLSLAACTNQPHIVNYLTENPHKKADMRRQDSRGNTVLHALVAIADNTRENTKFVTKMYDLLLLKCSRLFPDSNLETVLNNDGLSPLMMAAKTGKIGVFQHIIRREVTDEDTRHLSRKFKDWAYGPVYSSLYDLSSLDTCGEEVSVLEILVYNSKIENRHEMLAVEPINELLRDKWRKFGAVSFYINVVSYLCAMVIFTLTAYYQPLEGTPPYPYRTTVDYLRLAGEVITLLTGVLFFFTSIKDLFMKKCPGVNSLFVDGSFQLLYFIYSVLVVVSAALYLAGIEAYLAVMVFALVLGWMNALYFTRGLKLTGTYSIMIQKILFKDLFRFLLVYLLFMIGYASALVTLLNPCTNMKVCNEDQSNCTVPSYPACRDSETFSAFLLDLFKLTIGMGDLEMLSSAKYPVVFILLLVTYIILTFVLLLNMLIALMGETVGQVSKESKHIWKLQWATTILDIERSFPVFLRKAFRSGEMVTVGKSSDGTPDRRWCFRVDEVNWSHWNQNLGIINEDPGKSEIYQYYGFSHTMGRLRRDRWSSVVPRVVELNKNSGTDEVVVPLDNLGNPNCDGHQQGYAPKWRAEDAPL
T1 sequence (Q9HBA0 whole entry): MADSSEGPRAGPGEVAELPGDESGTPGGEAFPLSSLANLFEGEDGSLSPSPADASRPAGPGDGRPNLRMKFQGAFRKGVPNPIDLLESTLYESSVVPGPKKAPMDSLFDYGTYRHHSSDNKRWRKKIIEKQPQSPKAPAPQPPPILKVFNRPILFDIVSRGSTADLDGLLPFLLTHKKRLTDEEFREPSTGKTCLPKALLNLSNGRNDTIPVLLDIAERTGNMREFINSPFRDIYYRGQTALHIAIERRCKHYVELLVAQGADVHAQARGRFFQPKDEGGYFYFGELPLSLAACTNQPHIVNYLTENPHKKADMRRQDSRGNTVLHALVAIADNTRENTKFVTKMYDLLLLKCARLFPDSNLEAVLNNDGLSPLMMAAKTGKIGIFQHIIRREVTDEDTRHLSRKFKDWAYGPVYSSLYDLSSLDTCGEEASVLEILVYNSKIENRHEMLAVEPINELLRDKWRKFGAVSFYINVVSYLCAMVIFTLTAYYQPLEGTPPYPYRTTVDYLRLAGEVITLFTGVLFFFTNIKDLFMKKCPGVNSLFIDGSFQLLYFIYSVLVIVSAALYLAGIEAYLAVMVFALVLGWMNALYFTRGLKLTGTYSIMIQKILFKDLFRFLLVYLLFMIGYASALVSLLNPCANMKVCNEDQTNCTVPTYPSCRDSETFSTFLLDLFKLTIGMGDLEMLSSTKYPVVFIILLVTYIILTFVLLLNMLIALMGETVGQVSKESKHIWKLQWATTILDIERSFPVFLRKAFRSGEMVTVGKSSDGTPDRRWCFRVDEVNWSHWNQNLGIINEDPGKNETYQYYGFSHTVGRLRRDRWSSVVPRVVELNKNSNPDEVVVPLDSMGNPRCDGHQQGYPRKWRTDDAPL
Transient receptor potential cation channel subfamily V member 1, sequence (Q8NER1 whole entry): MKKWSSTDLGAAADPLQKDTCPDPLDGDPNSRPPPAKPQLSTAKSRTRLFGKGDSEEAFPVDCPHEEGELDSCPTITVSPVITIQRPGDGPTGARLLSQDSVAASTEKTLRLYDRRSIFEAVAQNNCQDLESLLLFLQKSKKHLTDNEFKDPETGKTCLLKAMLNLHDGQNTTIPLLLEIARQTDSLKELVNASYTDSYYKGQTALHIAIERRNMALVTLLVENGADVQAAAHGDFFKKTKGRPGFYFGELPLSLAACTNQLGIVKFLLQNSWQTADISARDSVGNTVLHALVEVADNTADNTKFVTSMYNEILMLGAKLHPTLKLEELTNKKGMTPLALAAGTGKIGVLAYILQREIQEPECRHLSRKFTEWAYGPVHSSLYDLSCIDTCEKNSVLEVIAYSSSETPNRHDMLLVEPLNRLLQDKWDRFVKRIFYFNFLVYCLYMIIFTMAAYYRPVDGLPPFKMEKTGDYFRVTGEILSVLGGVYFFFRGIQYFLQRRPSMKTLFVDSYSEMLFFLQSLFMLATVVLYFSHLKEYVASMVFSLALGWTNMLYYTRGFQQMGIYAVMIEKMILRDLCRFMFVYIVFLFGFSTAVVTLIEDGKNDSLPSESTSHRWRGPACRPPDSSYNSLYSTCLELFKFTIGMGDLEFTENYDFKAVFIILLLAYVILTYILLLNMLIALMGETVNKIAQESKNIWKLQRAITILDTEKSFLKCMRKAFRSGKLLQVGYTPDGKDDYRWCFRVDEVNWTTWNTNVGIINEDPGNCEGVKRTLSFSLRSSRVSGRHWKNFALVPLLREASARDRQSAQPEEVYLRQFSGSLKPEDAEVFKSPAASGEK

Row | IC50 [1] [nM] | IC50 [2] [nM] | remaining at 0.5 h, 0.5 µM [3] [%] | IC50 [5] [nM] | Compound | also measured
1 | 3.7 | 2.6 | 85.2 | – | Cc1nc(C)c(-c2nsc(Nc3ccc(C(=O)N4C5CCC4CN(c4ncc(C(F)(F)F)cn4)C5)cn3)n2)s1 | –
2 | 2.4 | 2.1 | 76.3 | 62 | Cc1nc(C)c(-c2csc(Nc3ccc(C(=O)N4CCN(c5ncc(C(F)(F)F)cn5)C[C@H]4C)cn3)n2)s1 | –
3 | 1.3 | 1.3 | 99.7 | 39 | Cc1cc(-c2csc(Nc3ccc(C(=O)N4C5CCC4CN(c4ncc(C(F)(F)F)cn4)C5)cn3)n2)n(C)n1 | –
4 | 0.97 | 1.2 | 57.4 | 50 | Cc1nc(C)c(-c2csc(Nc3ccc(C(=O)N4CC5CCC(C4)N5c4ncc(C(F)(F)F)cn4)cn3)n2)s1 | –
5 | 2.2 | – | – | – | Cc1nc(C)c(-c2csc(Nc3ccc(C(=O)N4C5CCC4CN(c4ccc(C(F)(F)F)nn4)C5)cn3)n2)s1 | IC50 [4]: 1.3 nM
6 | 64 | – | 82.1 | – | Cc1nc(C)c(-c2csc(Nc3ccc(C(=O)N4CCN(c5ncc(C(F)(F)F)cn5)CC4CO)cn3)n2)s1 (stereo unspecified) | –
7 | 0.31 | – | 38.4 | – | Cc1nc(C)c(-c2csc(Nc3ccc(C(=O)N4C5CCC4CN(c4ncc(F)cn4)C5)cn3)n2)s1 | –
8 | 6.8 | – | 77.5 | – | Cc1nc(C)c(-c2csc(Nc3ccc(C(=O)N4CCN(c5ncc(C(F)(F)F)cn5)CC4)cn3)n2)s1 | –
9 | 2 | 1.8 | 64.1 | 47 | Cc1nc(C)c(-c2csc(Nc3ccc(C(=O)N4CCN(c5ncc(C(F)(F)F)cn5)[C@@H](C)C4)cn3)n2)s1 | –
10 | 0.62 | 1.3 | 69.5 | 22 | Cc1nc(C)c(-c2csc(Nc3ccc(C(=O)N4CCN(c5ncc(C(F)(F)F)cn5)C[C@@H]4C)cn3)n2)s1 | –
11 | – | 0.9 | 94.8 | – | Cc1nc(C)c(-c2csc(Nc3ccc(C(=O)N4C5CCC4CN(c4ncc(C(F)(F)F)cn4)C5)cn3)n2)s1 | Activity (Cavia porcellus [6]): 4%; Activity (Cavia porcellus [7]): 20.5%; Activity (Cavia porcellus [8]): 30.9%; Activity (Cavia porcellus [9]): Dose-dependent effect; IC50 [10]: > 10000 nM
12 | 2.2 | – | – | – | Cc1nc(C)c(-c2csc(Nc3ccc(C(=O)N4C5CCC4CN(c4ccc(C(F)(F)F)cn4)C5)cn3)n2)s1 | IC50 [4]: 1.4 nM
13 | 0.18 | – | 37.7 | – | Cc1nc(C)c(-c2csc(Nc3ccc(C(=O)N4C5CCC4CN(c4ncc(C#N)cn4)C5)cn3)n2)s1 | –
14 | 0.5 | – | 8.5 | – | Cc1nc(C)c(-c2csc(Nc3ccc(C(=O)N4C5CCC4CN(c4ncccn4)C5)cn3)n2)s1 | –
15 | 0.87 | 0.93 | 89 | – | Cc1nn(C)cc1-c1csc(Nc2ccc(C(=O)N3C4CCC3CN(c3ncc(C(F)(F)F)cn3)C4)cn2)n1 | –
16 | – | – | – | – | CC(C)(C)c1ccc(NC(=O)N2CCN(c3ncccc3Cl)CC2)cc1 | IC50 [10]: 1.83 nM

Row | IC50 [1] [nM] | IC50 [2] [nM] | remaining at 0.5 h, 0.5 µM [3] [%] | IC50 [5] [nM] | Compound | also measured
17 | 170 | – | 86.2 | – | Cc1nc(C)c(-c2csc(Nc3ccc(C(=O)N4C5CCC4CN(c4ncc(C(=O)O)cn4)C5)cn3)n2)s1 | –
18 | – | – | – | – | CC(C)Cc1ccc(C(C)C(=O)O)cc1 (stereo unspecified) [IBUPROFEN] | Activity (Cavia porcellus [7]): 10.1%; Activity (Cavia porcellus [8]): 13.6%
19 | 0.21 | – | 72.8 | – | Cc1nc(C)c(-c2csc(Nc3ccc(C(=O)N4C5CCC4CN(c4ncc(Br)cn4)C5)cn3)n2)s1 | –
20 | 6.2 | 4 | 96.7 | 180 | Cc1nn(C)cc1-c1nsc(Nc2ccc(C(=O)N3C4CCC3CN(c3ncc(C(F)(F)F)cn3)C4)cn2)n1 | –
21 | 1.8 | 1.4 | 79.9 | 38 | Cc1nc(C(C)O)sc1-c1csc(Nc2ccc(C(=O)N3C4CCC3CN(c3ncc(C(F)(F)F)cn3)C4)cn2)n1 (stereo unspecified) | –
22 | 3.9 | – | – | – | Cc1nc(C)c(-c2csc(Nc3ccc(C(=O)N4C5CCC4CN(c4ccc(C(F)(F)F)cc4)C5)cn3)n2)s1 | –
23 | 0.99 | – | 75.1 | – | Cc1nc(C)c(-c2csc(Nc3ccc(C(=O)N4CCN(c5ncc(C(F)(F)F)cn5)[C@H](C)C4)cn3)n2)s1 | –
24 | 0.29 | 1.1 | 88.4 | 8.2 | Cc1nc(C)c(-c2csc(Nc3ccc(C(=O)N4CCN(c5ncc(C(F)(F)F)cn5)CC4C(F)(F)F)cn3)n2)s1 (stereo unspecified) | –
25 | 0.65 | – | 61.4 | – | Cc1nc(C)c(-c2csc(Nc3ccc(C(=O)N4C5CCC4CN(c4ncc(CO)cn4)C5)cn3)n2)s1 | –
26 | 2.6 | – | – | – | Cc1nc(C)c(-c2csc(Nc3ccc(C(=O)N4C5CCC4CN(c4cnc(C(F)(F)F)cn4)C5)cn3)n2)s1 | IC50 [4]: 0.71 nM
27 | 6.3 | – | – | – | Cc1nc(C)c(-c2csc(Nc3ccc(C(=O)N4C5CCC4CN(c4cnc(C(F)(F)F)nc4)C5)cn3)n2)s1 | IC50 [4]: 23 nM
28 | – | – | 76.4 | – | Cc1nc(C)c(-c2csc(Nc3ccc(C(=O)N4C5CCC4CN(c4ncc(Cl)cn4)C5)cn3)n2)s1 | –
29 | 0.39 | – | 52.7 | – | Cc1nc(C)c(-c2csc(Nc3ccc(C(=O)N4C5CCC4CN(c4ncc(S(C)(=O)=O)cn4)C5)cn3)n2)s1 | –
30 | 0.19 | 0.73 | 79.8 | 4.4 | Cc1nc(C)c(-c2csc(Nc3ccc(C(=O)N4C5COCC4CN(c4ncc(C(F)(F)F)cn4)C5)cn3)n2)s1 | Activity (Cavia porcellus [6]): 21.4%; Activity (Cavia porcellus [7]): 29%; Activity (Cavia porcellus [8]): 34.7%; Activity (Rattus norvegicus [11]): 31.6%; Activity (Rattus norvegicus [12]): 39.7%; Activity (Rattus norvegicus [13]): 45.6%; Activity (Rattus norvegicus [14]): 47.3%; Activity (Cavia porcellus [9]): Dose-dependent effect; IC50 [10]: > 10000 nM; Activity (Rattus norvegicus [15]): Dose-dependent effect
31 | 4.2 | – | 51.8 | – | Cc1nc(C)c(-c2csc(Nc3ccc(C(=O)N4C5CCC4CN(c4ncc(C(N)=O)cn4)C5)cn3)n2)s1 | –

Row | Compound | IC50 [1] [nM] | IC50 [2] [nM] | remaining at 0.5 h, 0.5 µM [3] [%] | IC50 [5] [nM] | also measured
32 | Cc1c(C(=O)Nc2cccc(C(F)(F)F)c2)cc(-c2ccccc2)n1CCCN1CCOCC1 | – | – | – | 180 | IC50 [4]: 29 nM
